Data published in ChEMBL document CHEMBL2176955, “Discovery of the macrocycle 11-(2-pyrrolidin-1-yl-ethoxy)-14,19-dioxa-5,7,26-triaza-tetracyclo[19.3.1.1(2,6).1(8,12)]heptacosa-1(25),2(26),3,5,8,10,12(27),16,21,23-decaene (SB1518), a potent Janus kinase 2/fms-like tyrosine kinase-3 (JAK2/FLT3) inhibitor for the treatment of myelofibrosis and …” (J Med Chem, 2011).

Key:
[1] = Antitumor activity against mouse BA/F3 cells harboring JAK2 V617F mutant allografted in athymic BALB/c nude mouse assessed as normalization of liver weight at 150 mg/kg, po bid administered on day 4 post inoculation for 13 consecutive days measured on day 13 relative to vehicle-treated control; format: functional, BaF3
Procedure, shortened: (§1)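 Female BALB/c nude mice given 2 × 10⁶ Ba/F3-JAK2 V617F cells by tail vein in serum-free medium. Oral dosing twice daily at 75 or 150 mg/kg (free base) from day 4 for 13 days, 8 mice per group, 4 naive baseline mice. Spleens and livers weighed at sacrifice; ANOVA with Dunnett's test.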

[2] = Antitumor activity against mouse BA/F3 cells harboring JAK2 V617F mutant allografted in athymic BALB/c nude mouse assessed as normalization of spleen weight at 150 mg/kg, po bid administered on day 4 post inoculation for 13 consecutive days measured on day 13 relative to vehicle-treated control; format: functional, BaF3; procedure, shortened: as §1
Mus musculus [3] = assay: Toxicity in athymic BALB/c nude mouse allografted with mouse BA/F3 cells harboring JAK2 V617F mutant assessed as body weight loss at 75 mg/kg, po administered twice daily for 13 consecutive days starting from day 4 post challenge relative to control; format: organism-based, BaF3; design: dose 75 mg/kg, route oral; conditions: in vivo
Mus musculus [4] = assay: Toxicity in athymic BALB/c nude mouse xenografted with human MV4-11 cells harboring FLT3 ITD assessed as body weight loss at 50 to 100 mg/kg, po qd administered for 21 consecutive days measured up to 55 days relative to control; format: organism-based; design: dose 50-100 mg/kg, route oral; conditions: in vivo, 1320 h
Procedure, shortened: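 Female BALB/c nude mice implanted subcutaneously in right flank with 1 × 10⁷ MV4-11 cells in Matrigel 1:1. At about 130 mm³, oral once-daily dosing at 25, 50 or 100 mg/kg (free base) for 21 days, 8–10 mice per group. Tumours followed to day 55 or 1000 mm³; body weight assessed at termination.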

MV4-11 [5] = assay: Antitumor activity against human MV4-11 cells harboring FLT3 ITD xenografted in athymic BALB/c nude mouse assessed as survival at 100 mg/kg, po qd administered for 21 consecutive days measured up to 55 days ( Rvb = 33 days ); format: functional
MV4-11 [6] = assay: Antitumor activity against human MV4-11 cells harboring FLT3 ITD xenografted in athymic BALB/c nude mouse assessed as survival at 50 mg/kg, po qd administered for 21 consecutive days measured up to 55 days ( Rvb = 33 days ); format: functional
MV4-11 [7] = assay: Antitumor activity against human MV4-11 cells harboring FLT3 ITD xenografted in athymic BALB/c nude mouse assessed as survival at 25 mg/kg, po qd administered for 21 consecutive days measured up to 55 days ( Rvb = 33 days ); format: functional
[8] = Half life in rat liver microsomes at 5 uM by LC/MS/MS analysis; format: ADME, Microsome
Procedure, shortened: (§2)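 Compound at 5 μM incubated at 37 °C with dog or rat liver microsomes (~0.87 mg/mL) in 50 mM potassium phosphate pH 7.4 with NADPH regenerating system.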

[9] = Half life in dog liver microsomes at 5 uM by LC/MS/MS analysis; format: ADME, Canis lupus familiaris, Microsome; procedure, shortened: as §2
[10] = AUC ( 0 to 8 hrs) in Beagle dog at 3 mg/kg, po administered via gelatin capsule as single dose; format: ADME, organism-based, Canis lupus familiaris; design: time < 8 hr, dose 3 mg/kg, route oral; conditions: plasma
[11] = Terminal half life in Beagle dog at 3 mg/kg, po administered via gelatin capsule as single dose; format: ADME, organism-based, Canis lupus familiaris; design: dose 3 mg/kg, route oral; conditions: in vivo, read-out: beta t1/2 (converted)
[12] = Tmax in Beagle dog at 3 mg/kg, po administered via gelatin capsule as single dose; format: ADME, organism-based, Canis lupus familiaris; design: dose 3 mg/kg, route oral; conditions: in vivo
[13] = AUC (0 to 8 hrs) in Wistar rat at 10 mg/kg, po administered as single dose; format: ADME, organism-based; design: time < 8 hr, dose 10 mg/kg, route oral; conditions: plasma
[14] = Cmax in Beagle dog at 3 mg/kg, po administered via gelatin capsule as single dose; format: ADME, organism-based, Canis lupus familiaris; design: dose 3 mg/kg, route oral; conditions: in vivo
[15] = Terminal half life in Wistar rat at 10 mg/kg, po administered as single dose; format: ADME, organism-based; design: dose 10 mg/kg, route oral; conditions: in vivo, read-out: beta t1/2 (converted)
[16] = Cmax in Wistar rat at 10 mg/kg, po administered as single dose; format: ADME, organism-based; design: dose 10 mg/kg, route oral; conditions: in vivo
[17] = Terminal half life in BALB/c mouse at 30 mg/kg, po administered as single dose; format: ADME, organism-based; design: dose 30 mg/kg, route oral; conditions: in vivo, read-out: beta t1/2 (converted)
[18] = AUC (0 to 8 hrs) in BALB/c mouse at 30 mg/kg, po administered as single dose; format: ADME, organism-based; design: time < 8 hr, dose 30 mg/kg, route oral; conditions: plasma
[19] = Cmax in BALB/c mouse at 30 mg/kg, po administered as single dose; format: ADME, organism-based; design: dose 30 mg/kg, route oral; conditions: in vivo
[20] = Oral bioavailability in Wistar rat at 10 mg/kg, administered as single dose; format: ADME, organism-based; conditions: in vivo
[21] = Oral bioavailability in Beagle dog at 3 mg/kg, administered as single dose; format: ADME, organism-based, Canis lupus familiaris; conditions: in vivo
[22] = Plasma protein binding in mouse at 1000 ng/ml by LC/MS/MS analysis; format: ADME, cell-free; conditions: read-out: PPB (converted)
Procedure, shortened: (§3)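 Equilibrium dialysis of mouse, dog or human plasma spiked to 1000 ng/mL against PBS, 4 h at 37 °C. The buffer side was extracted with MTBE in triplicate and analysed by LC/MS/MS.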

[23] = Oral bioavailability in BALB/c mouse at 30 mg/kg, administered as single dose; format: ADME, organism-based; conditions: in vivo
[24] = Plasma protein binding in human at 1000 ng/ml by equilibrium dialysis assay; format: ADME, cell-free; conditions: read-out: PPB (converted); procedure, shortened: as §3
[25] = Plasma protein binding in dog at 1000 ng/ml by LC/MS/MS analysis; format: ADME, cell-free, Canis lupus familiaris; conditions: read-out: PPB (converted); procedure, shortened: as §3
[26] = Apparent permeability from apical to basolateral side in human Caco2 cells at 5 uM after 2 hrs by LC/MS analysis at pH 7.4; format: ADME, cell-based; conditions: Caco-2, pH 7.4
Procedure, shortened: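 Compound at 5 μM in HBSS (DMSO <1%) applied apically or basolaterally to 21–28 day Caco-2 monolayers, both sides pH 7.4. Both sides sampled at 2 h, LC/MS quantitation with 4-point calibration. Monolayer integrity checked by TEER (450–650 Ωcm²) and Lucifer Yellow.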

MV4-11 [27] = assay: Antiproliferative activity against human MV4-11 cells harboring FLT3 […] mutant assessed as cell viability after 48 hrs by Cell titer Glo assay; format: functional; conditions: MV4-11, 48 h
[28] = Antiproliferative activity against mouse BA/F3 cells harboring JAK2 V617F mutation assessed as cell viability after 48 hrs by Cell titer Glo assay; format: functional; conditions: BaF3, 48 h
CYP2D6 = CYP2D6 (Homo sapiens, UniProt P10635); assay: Inhibition of CYP2D6 in human liver microsomes assessed as decrease in formation of dextrorphan from dextromethorphan substrate at 5 uM after 30 mins by LC-MS/MS; format: ADME, Microsome; conditions: probe dextromethorphan
Sequence of CYP2D6 (P10635 whole entry, canonical isoform): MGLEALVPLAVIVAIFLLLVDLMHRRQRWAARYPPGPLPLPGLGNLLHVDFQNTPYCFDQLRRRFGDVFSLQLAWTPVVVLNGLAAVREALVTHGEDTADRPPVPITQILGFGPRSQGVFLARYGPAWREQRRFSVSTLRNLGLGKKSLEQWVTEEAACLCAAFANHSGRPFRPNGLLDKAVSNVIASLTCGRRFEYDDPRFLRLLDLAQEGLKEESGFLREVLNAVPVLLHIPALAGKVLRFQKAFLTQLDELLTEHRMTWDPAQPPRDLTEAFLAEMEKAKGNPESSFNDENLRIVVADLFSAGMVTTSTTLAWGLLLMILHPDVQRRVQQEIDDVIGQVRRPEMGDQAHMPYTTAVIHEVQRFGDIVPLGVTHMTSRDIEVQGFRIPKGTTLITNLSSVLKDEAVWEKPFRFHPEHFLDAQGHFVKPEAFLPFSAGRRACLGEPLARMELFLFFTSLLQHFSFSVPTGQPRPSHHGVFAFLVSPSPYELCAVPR
Procedure, shortened: (§4)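 Human liver microsomes with 1 mM NADPH at 37 °C. Test compound at 0.05–25 μM (final DMSO 0.35%). Conditions per isoform: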

CYP3A4 = CYP3A4 (Homo sapiens, UniProt P08684); assay: Inhibition of CYP3A4 in human liver microsomes assessed as decrease in formation of 1-hydroxymidazolam from midazolam substrate at 5 uM after 5 mins by LC-MS/MS; format: ADME, Microsome; conditions: probe midazolam; procedure, shortened: as §4
Sequence of CYP3A4 (P08684 whole entry): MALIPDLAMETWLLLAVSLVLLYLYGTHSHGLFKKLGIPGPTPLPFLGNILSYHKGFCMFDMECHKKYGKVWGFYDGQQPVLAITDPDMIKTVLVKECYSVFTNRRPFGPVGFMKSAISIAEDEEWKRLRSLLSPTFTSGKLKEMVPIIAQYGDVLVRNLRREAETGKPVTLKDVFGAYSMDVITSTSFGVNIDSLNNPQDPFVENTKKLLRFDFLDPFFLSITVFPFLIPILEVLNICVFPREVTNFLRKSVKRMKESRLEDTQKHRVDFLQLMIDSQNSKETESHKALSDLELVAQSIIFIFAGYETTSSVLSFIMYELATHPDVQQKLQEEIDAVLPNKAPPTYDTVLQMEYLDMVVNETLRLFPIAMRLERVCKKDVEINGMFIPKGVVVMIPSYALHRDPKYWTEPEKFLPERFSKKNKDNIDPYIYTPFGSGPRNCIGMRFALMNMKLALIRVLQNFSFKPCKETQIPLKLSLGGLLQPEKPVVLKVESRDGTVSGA

Cytochrome P450 2C19 = Cytochrome P450 2C19 (Homo sapiens, UniProt P33261); assay: Inhibition of CYP2C19 in human liver microsomes assessed as decrease in formation of 4-hydroxymephenytoin from mephenytoin substrate after 60 mins by LC-MS/MS; format: ADME, Microsome; procedure, shortened: as §4
Sequence of Cytochrome P450 2C19 (P33261 whole entry): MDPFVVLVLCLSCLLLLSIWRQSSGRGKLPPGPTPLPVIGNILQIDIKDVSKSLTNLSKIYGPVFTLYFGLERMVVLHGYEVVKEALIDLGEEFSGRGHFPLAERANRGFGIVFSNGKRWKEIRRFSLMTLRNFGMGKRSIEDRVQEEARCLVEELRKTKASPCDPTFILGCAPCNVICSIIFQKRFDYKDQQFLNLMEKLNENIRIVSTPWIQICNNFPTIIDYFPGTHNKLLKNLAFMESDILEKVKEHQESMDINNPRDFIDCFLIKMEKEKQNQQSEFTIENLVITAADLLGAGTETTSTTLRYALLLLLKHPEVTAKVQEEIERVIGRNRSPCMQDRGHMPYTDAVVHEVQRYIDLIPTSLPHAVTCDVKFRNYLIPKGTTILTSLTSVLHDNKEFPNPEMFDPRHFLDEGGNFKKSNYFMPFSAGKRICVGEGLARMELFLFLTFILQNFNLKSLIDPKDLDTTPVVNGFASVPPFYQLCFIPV

Cytochrome P450 2C9 = Cytochrome P450 2C9 (Homo sapiens, UniProt P11712); assay: Inhibition of CYP2C9 in human liver microsomes assessed as decrease in formation of 4-hydroxytolbutamide from tolbutamide substrate after 60 mins by LC-MS/MS; format: ADME, Microsome; procedure, shortened: as §4
Sequence of Cytochrome P450 2C9 (P11712 whole entry): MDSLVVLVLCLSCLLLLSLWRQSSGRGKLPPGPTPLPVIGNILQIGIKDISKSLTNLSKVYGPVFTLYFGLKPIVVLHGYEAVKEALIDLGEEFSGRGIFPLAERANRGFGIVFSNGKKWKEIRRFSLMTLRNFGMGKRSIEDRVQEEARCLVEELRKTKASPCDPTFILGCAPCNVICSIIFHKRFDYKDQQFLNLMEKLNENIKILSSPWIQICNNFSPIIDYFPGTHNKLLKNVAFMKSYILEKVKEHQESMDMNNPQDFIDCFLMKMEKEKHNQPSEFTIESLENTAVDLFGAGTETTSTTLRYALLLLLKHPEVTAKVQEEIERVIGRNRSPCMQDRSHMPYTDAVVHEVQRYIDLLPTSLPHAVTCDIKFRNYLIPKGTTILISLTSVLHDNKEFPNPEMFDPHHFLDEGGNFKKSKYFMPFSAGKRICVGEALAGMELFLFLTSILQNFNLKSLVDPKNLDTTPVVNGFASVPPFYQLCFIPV

Cytochrome P450 1A2 = target: T1, Cytochrome P450 1A2 (Homo sapiens, UniProt P05177); assay: Inhibition of CYP1A2 in human liver microsomes assessed as decrease in formation of resorufin from ethoxyresorufin substrate after 5 mins by LC-MS/MS; format: ADME, Microsome; procedure, shortened: as §4
T1 sequence (P05177 whole entry): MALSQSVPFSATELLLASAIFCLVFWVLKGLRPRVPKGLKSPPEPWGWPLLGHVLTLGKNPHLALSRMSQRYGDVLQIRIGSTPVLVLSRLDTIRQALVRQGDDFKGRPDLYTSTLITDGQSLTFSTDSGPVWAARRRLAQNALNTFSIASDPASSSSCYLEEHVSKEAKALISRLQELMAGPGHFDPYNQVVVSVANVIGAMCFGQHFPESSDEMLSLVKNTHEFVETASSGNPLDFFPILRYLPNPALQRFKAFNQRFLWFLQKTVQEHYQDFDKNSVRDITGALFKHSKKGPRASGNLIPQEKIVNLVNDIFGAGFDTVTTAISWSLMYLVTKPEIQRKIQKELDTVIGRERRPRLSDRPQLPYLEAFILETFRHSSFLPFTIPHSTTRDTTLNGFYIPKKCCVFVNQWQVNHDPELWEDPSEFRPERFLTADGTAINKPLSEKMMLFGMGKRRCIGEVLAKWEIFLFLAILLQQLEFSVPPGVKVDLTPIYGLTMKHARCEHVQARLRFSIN

[29] = target: Non-receptor tyrosine-protein kinase TYK2 (Homo sapiens, UniProt P29597); assay: Inhibition of recombinant TYK2
Sequence of Non-receptor tyrosine-protein kinase TYK2 (P29597 whole entry): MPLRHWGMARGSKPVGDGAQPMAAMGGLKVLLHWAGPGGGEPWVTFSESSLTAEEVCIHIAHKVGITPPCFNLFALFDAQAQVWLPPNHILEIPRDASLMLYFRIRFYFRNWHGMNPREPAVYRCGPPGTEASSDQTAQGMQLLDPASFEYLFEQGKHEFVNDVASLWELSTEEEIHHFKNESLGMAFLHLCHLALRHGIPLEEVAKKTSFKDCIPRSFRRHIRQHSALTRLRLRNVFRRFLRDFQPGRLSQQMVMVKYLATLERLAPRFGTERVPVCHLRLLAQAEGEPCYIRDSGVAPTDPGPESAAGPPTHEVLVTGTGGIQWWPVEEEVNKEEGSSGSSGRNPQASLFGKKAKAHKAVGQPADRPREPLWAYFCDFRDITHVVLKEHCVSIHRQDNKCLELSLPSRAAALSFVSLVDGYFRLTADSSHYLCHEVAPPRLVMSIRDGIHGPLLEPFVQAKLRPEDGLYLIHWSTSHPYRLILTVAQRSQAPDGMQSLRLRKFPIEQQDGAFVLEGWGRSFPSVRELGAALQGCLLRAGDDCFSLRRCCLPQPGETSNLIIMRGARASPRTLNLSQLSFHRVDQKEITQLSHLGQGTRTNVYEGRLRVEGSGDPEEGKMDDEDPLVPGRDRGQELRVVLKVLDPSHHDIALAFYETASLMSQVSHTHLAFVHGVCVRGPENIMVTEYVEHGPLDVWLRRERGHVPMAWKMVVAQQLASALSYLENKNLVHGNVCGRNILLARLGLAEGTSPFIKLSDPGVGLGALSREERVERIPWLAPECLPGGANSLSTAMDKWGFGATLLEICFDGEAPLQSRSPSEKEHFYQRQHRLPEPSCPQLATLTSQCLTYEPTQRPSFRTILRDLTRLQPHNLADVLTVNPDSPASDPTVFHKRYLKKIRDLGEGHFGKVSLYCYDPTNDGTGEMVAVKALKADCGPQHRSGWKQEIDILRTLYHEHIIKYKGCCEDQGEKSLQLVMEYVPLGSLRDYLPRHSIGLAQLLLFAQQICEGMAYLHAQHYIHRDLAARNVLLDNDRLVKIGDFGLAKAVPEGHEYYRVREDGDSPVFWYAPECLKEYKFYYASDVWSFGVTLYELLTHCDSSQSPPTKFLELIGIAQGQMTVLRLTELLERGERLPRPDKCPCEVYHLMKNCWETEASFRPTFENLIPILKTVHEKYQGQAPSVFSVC

[30] = target: Tyrosine-protein kinase JAK1 (Homo sapiens, UniProt P23458); assay: Inhibition of recombinant JAK1 using Poly (Glu,Ala,Tyr) as substrate after 2 hrs by luminescence assay
Sequence of Tyrosine-protein kinase JAK1 (P23458 whole entry): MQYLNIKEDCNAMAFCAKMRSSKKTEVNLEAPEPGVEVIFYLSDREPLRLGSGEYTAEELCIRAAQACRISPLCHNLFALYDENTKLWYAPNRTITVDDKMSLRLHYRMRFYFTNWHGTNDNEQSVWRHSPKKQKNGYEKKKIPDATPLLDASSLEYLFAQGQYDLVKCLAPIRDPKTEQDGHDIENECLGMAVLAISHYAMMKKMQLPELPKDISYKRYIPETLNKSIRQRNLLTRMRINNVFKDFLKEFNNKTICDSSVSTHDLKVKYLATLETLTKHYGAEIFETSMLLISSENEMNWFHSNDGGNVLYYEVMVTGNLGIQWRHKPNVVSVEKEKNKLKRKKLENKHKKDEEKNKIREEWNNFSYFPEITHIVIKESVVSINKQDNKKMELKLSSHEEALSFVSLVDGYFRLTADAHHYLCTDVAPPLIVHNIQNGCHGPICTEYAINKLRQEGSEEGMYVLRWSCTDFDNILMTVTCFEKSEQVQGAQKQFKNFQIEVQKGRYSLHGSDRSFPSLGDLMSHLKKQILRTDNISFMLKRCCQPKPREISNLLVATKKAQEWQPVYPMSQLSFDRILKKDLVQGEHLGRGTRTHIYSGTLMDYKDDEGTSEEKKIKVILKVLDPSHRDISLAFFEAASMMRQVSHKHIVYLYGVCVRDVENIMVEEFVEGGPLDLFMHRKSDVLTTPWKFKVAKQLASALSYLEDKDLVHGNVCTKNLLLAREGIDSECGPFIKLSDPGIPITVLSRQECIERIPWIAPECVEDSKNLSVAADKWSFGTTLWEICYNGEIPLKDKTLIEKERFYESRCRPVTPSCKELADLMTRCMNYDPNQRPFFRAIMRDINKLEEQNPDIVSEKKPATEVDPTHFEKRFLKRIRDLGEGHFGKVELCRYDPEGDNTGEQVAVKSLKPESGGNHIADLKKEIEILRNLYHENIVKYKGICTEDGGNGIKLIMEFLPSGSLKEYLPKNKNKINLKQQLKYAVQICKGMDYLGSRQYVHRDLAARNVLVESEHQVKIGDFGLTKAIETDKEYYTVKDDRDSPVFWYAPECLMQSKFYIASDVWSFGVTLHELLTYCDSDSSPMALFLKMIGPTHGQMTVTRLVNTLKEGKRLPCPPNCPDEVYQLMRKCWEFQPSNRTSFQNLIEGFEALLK
Procedure, shortened: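 Luciferase-coupled ATP-depletion luminescence assay in 50 mM Hepes pH 7.5 with MgCl₂, MnCl₂, BGP, DTT and orthovanadate, 2 h at room temperature. Conditions per target: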

[31] = target: Cyclin-dependent kinase 2/cyclin A (Homo sapiens, UniProt P24941); assay: Inhibition of recombinant CDK2/Cyclin A using RbinG as substrate after 2 hrs by luminescence assay; format: protein-complex assay
in vitro = conditions: PAMPA
physchem = conditions: phosphate buffer saline, pH 7
Mus musculus [32] = assay: Toxicity in athymic BALB/c nude mouse allografted with mouse BA/F3 cells harboring JAK2 V617F mutant assessed as body weight loss at 75 and 150 mg/kg, po administered twice daily for 13 consecutive days starting from day 4 post challenge relative to control; conditions: in vivo

C1=CCOCc2cc(ccc2OCCN2CCCC2)Nc2nccc(n2)-c2cccc(c2)COC1.Cl (mixture of isomers)
Activity [1]: 99% | Activity [2]: 42%

C1=N/C2=N/c3ccc(OCCN4CCCC4)c(c3)COC/C=C/COCc3cccc(c3)C(=C1)N2 (mixture of isomers) [PACRITINIB]
Activity (Mus musculus [3]): Non-toxic | Activity (Mus musculus [4]): Non-toxic | Survival (MV4-11 [5]): 55 days | Survival (MV4-11 [6]): 55 days | Survival (MV4-11 [7]): 35 days | half-life at 5 µM [8]: 0.3 h | half-life at 5 µM [9]: 0.683 h | AUC(0-t) at 8 h [10]: 53 ng·h/mL | half-life [11]: 3.4 h | Tmax [12]: 2 h | AUC(0-t) at 8 h [13]: 599 ng·h/mL | Cmax [14]: 11.5 ng/mL | half-life [15]: 5.7 h | Cmax [16]: 114 ng/mL | half-life [17]: 0.84 h | AUC(0-t) at 8 h [18]: 399 ng·h/mL | Cmax [19]: 292 ng/mL | bioavailability [20]: 10% | bioavailability [21]: 24% | fraction unbound at 1000 ng/ml [22]: 0.0059 | bioavailability [23]: 39% | fraction unbound at 1000 ng/ml [24]: 0.0012 | fraction unbound at 1000 ng/ml [25]: 0.0037 | Papp A→B at 2 h, 5 µM [26]: 16 ×10⁻⁶ cm/s | GI50 (MV4-11 [27]): 47 nM | GI50 [28]: 160 nM | inhibition at 0.5 h, 5 µM (CYP2D6): 20% | inhibition at 5 min, 5 µM (CYP3A4): 20% | IC50 (Cytochrome P450 2C19): > 5000 nM | IC50 (Cytochrome P450 2C9): > 5000 nM | IC50 (Cytochrome P450 1A2): > 5000 nM | IC50 [29]: 50 nM | IC50 [30]: 1280 nM | IC50 [31]: 3900 nM | Papp at 5 h, 1 µM (in vitro): 9.3 ×10⁻⁶ cm/s | solubility (physchem): > 150 µg/mL | Activity (Mus musculus [32]): Non-toxic
